Published values pooled from the literature.
Target: Serine/threonine-protein kinase Nek3 (NEK3, Homo sapiens, UniProt P51956)
Sequence (P51956 1-506, as in one of the studies): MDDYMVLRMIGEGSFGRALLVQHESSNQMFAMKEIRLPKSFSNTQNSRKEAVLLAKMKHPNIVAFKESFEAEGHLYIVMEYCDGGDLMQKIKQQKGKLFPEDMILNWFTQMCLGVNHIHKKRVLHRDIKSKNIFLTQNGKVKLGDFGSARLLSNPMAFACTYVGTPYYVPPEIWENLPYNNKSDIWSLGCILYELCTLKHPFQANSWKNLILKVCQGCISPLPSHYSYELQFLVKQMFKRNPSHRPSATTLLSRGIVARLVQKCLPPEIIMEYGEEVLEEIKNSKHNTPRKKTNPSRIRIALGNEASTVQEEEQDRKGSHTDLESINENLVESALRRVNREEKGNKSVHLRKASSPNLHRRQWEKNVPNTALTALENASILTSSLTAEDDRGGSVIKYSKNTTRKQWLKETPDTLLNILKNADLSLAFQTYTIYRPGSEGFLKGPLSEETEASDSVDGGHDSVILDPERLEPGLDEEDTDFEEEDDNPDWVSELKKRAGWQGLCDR

SMILES	observed	action	technique	tested at	quantity	value
CC(C)S(=O)(=O)c1ccc2nccc(Nc3ccc4sc(C5CCCC5)nc4c3)c2c1	enzyme activity	inhibitor	–	1 µM	activity vs control	111%
C=CC(=O)N1CCC[C@@H](n2nc(-c3ccc(Oc4ccccc4)cc3)c3c(N)ncnc32)C1	enzyme activity	inhibitor	–	1 µM	inhibition	5%
CN1CCN(C(=O)c2ccc(NC(=O)Nc3ccc(N(C)c4ccnc(Nc5ccc(CS(C)(=O)=O)cc5)n4)cc3)cc2)CC1	binding	–	–	1 µM	remaining binding	66%
Cc1cc(O)c(-c2ccc([C@@H](C)CN(C)C)cc2)c2c1[nH]c(=O)c1sccc12	enzyme activity	inhibitor	–	0.1 µM	inhibition	-5.15%
C=CC(=O)N1CCC([C@@H]2CCNc3c(C(N)=O)c(-c4ccc(Oc5ccccc5)cc4)nn32)CC1	enzyme activity	inhibitor	–	1 µM	inhibition	44%
Cc1ccc(NC(=O)c2ccnc(C(F)(F)F)c2)cc1-c1cc(OCCO)nc(N2CCOCC2)c1	binding	–	–	1 µM	remaining binding	95%
CCCCC(=O)Nc1ccc(-c2ccc3ncn(CCC)c(=O)c3c2)cn1	binding	–	competition with immobilised ligand	0.5 µM	remaining binding	87%
C1=C/COCc2cc(ccc2OCCN2CCCC2)Nc2nccc(n2)-c2cccc(c2)COC/1	binding	–	–	0.1 µM	remaining binding	82%
